Measured values published in PubChem BioAssay AID602209 (Southern Research Specialized Biocontainment Screening …, 2012).
Active and inactive are the calls of the source.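 The calls were made as follows: active = inhibition of 30% or more at any tested concentration; inactive = the rest.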

Target: M17 leucyl aminopeptidase (Plasmodium falciparum 3D7)
Test: Inhibition of P. falciparum M17 aminopeptidase – biochemical, QFRET, set 2, counter-screen for PfM1AAP inhibitor project, dose response (AID 602209)
Details: recombinant PfM17LAP, H-Leu-NHMec fluorogenic cleavage
Procedure, shortened: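 Test system: Recombinant Plasmodium falciparum M17 leucine aminopeptidase enzyme | Amount: Recombinant PfM17LAP enzyme at 5 µg/mL final | Read-out: % inhibition and IC50 via 4-parameter fit | Compound: 100–0.2 µM, 2-fold dilutions | Repeats: Triplicate | Detection: Fluorescence of released NHMec leaving group | Timing: Reaction 90 min, room temperature | Buffer or medium: Tris-HCl pH 7.5 plus CoCl2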

SMILES: CC[C@H](C)[C@H](NC(=O)c1ccc(C(C)(C)C)cc1)C(=O)NCc1ccc(Cl)cc1
- inhibition (at 100 µM (top of the series)): inactive

SMILES: O=C(NCc1ccc(F)cc1)C1CCN(S(=O)(=O)c2ccc(Br)s2)CC1
- IC50: 8.81 µM

SMILES: O=C(NCc1ccc2c(c1)OCO2)C1CCN(S(=O)(=O)c2ccc(Br)s2)CC1
- IC50: 3.57 µM

SMILES: CC[C@H](C)[C@H](NC(=O)c1ccc(C(C)(C)C)cc1)C(=O)NCc1ccc2c(c1)OCO2
- inhibition (at 1.56 µM (top of the series)): inactive

SMILES: O=C(NCc1ccccc1)C1CCN(S(=O)(=O)c2ccc(Br)s2)CC1
- IC50: 3.52 µM

SMILES: CC[C@H](C)[C@H](NS(=O)(=O)c1ccc(Br)s1)C(=O)NCc1ccc(Cl)cc1
- inhibition (at 100 µM (top of the series)): inactive

SMILES: O=C(NCc1ccc(Cl)cc1)C1CCN(S(=O)(=O)c2ccc(Br)s2)CC1
- IC50: 38.9 µM

SMILES: CC[C@H](C)[C@H](NS(=O)(=O)c1ccc(Br)s1)C(=O)NCc1ccc2c(c1)OCO2
- inhibition (at 100 µM (top of the series)): inactive
